The text below walks through data of ChEMBL document CHEMBL4229571, “Development of 13H-benzo[f]chromeno[4,3-b][1,7]naphthyridines and their salts as potent cytotoxic agents and topoisomerase I/IIα inhibitors” (2018).

Several values for one entry are separate records, joined by “and”; a condition that tells them apart may be missing. Identical values can stand only once.

The test system of one assay is NCI-H23. The assay can be described thus: Cytotoxicity against human NCI-H23 cells assessed as growth inhibition after 72 hrs by SRB assay. The class given is functional. The gist of the method:
(§1)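 SRB assay per NCI protocol: 2 × 10^3 cells/well seeded, compounds in DMSO/media added next day (day 0) in quadruplicate at 1 nM–10 μM final, DMSO <0.1%. After 72 h, TCA fixation overnight at 4°C, 0.4% SRB 1 h, dye dissolved in 10 mM Tris, A690 read; day 0 absorbance subtracted. GI50 = concentration giving 50% drop in net growth, mean of three experiments.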
A general note: Sulforhodamine B stains cellular protein and so reports cell mass.

In the next assay the test system is HCT-15. The assay can be described thus: Cytotoxicity against human HCT15 cells assessed as growth inhibition after 72 hrs by SRB assay. The class given is functional. The gist of the method: as §1
Another assay relates to NUGC-3. The assay can be described thus: Cytotoxicity against human NUGC3 cells assessed as growth inhibition after 72 hrs by SRB assay. The class given is functional. The gist of the method: as §1
In a further assay the test system is ACHN. The assay can be described thus: Cytotoxicity against human ACHN cells assessed as growth inhibition after 72 hrs by SRB assay. It is filed as functional. The gist of the method: as §1
The next assay has as its system PC-3. Kind of assay: Cytotoxicity against human PC3 cells assessed as growth inhibition after 72 hrs by SRB assay. It is filed as functional. The gist of the method:
as §1

Another assay concerns MDA-MB-231. Kind of assay: Cytotoxicity against human MDA-MB-231 cells assessed as growth inhibition after 72 hrs by SRB assay. The class given is functional. The gist of the method: as §1
For assay [1], the target named is T1, DNA topoisomerase 1 (Homo sapiens) (UniProt P11387).
T1 sequence (whole entry): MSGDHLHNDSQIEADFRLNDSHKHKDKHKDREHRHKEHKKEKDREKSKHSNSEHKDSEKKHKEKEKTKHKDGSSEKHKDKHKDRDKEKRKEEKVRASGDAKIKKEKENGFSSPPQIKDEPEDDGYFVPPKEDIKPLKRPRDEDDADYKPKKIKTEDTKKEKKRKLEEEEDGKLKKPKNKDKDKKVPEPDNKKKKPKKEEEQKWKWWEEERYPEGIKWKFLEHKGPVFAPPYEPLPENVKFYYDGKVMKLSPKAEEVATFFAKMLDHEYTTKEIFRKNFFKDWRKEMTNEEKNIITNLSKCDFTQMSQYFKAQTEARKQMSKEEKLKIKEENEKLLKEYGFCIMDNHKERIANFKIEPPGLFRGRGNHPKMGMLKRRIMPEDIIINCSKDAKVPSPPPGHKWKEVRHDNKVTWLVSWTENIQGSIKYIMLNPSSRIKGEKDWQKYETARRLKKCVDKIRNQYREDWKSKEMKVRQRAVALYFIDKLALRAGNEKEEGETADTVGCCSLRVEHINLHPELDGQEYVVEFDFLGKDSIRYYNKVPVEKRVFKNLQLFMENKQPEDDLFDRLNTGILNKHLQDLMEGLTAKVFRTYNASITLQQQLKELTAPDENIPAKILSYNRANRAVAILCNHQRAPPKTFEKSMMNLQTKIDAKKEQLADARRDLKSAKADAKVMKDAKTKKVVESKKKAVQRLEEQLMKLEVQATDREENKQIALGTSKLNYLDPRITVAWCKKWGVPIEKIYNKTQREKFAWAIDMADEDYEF
Kind of assay: Inhibition of recombinant human DNA topoisomerase 1 at 100 uM using supercoiled pBR322 DNA as substrate after 30 mins by densitometric analysis relative to control. The essentials:
(§2)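 Relaxation of 100 ng supercoiled pBR322 by 1 unit recombinant human topo I, 37 °C for 30 min, in 10 mM Tris-HCl pH 7.9, 150 mM NaCl, 0.1% BSA, 1 mM spermidine, 5% glycerol. Stopped with sarcosyl solution, run on 1% agarose/TAE at 15 V for 7 h, ethidium bromide stained, bands quantified by densitometry. Camptothecin as positive control. Compounds first screened at 100 μM; those over 30% inhibition retested at 20 μM.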

Assay [2] addresses DNA topoisomerase 2-alpha (Homo sapiens) (UniProt P11388). Kind of assay: Inhibition of recombinant human DNA topoisomerase 2-alpha at 100 uM using supercoiled pBR322 DNA as substrate after 30 mins by densitometric analysis relative to control. The essentials:
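200 ng supercoiled pBR322 with 4 units human topo IIα, 30 min at 30 °C, in 10 mM Tris–HCl pH 7.9, 50 mM NaCl, 5 mM MgCl2, 1 mM EDTA, 1 mM ATP, 15 μg/mL BSA. Stopped with EDTA, run on 1% agarose/TAE at 60 V for 1 h, bands quantified by densitometry. Etoposide as positive control. Screening at 100 μM; above 30% inhibition, retested at 20 μM.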

Assay [3] addresses T1, DNA topoisomerase 1 (Homo sapiens). Kind of assay: Inhibition of recombinant human DNA topoisomerase 1 at 20 uM using supercoiled pBR322 DNA as substrate after 30 mins by densitometric analysis relative to control. The essentials: as §2
Assay [4] shares this target. The assay can be described thus: Potency index, ratio of test compound activity to camptothecin activity for recombinant human DNA topoisomerase 1 at 100 uM.

DNA topoisomerase 2-alpha (Homo sapiens), sequence (P11388 whole entry): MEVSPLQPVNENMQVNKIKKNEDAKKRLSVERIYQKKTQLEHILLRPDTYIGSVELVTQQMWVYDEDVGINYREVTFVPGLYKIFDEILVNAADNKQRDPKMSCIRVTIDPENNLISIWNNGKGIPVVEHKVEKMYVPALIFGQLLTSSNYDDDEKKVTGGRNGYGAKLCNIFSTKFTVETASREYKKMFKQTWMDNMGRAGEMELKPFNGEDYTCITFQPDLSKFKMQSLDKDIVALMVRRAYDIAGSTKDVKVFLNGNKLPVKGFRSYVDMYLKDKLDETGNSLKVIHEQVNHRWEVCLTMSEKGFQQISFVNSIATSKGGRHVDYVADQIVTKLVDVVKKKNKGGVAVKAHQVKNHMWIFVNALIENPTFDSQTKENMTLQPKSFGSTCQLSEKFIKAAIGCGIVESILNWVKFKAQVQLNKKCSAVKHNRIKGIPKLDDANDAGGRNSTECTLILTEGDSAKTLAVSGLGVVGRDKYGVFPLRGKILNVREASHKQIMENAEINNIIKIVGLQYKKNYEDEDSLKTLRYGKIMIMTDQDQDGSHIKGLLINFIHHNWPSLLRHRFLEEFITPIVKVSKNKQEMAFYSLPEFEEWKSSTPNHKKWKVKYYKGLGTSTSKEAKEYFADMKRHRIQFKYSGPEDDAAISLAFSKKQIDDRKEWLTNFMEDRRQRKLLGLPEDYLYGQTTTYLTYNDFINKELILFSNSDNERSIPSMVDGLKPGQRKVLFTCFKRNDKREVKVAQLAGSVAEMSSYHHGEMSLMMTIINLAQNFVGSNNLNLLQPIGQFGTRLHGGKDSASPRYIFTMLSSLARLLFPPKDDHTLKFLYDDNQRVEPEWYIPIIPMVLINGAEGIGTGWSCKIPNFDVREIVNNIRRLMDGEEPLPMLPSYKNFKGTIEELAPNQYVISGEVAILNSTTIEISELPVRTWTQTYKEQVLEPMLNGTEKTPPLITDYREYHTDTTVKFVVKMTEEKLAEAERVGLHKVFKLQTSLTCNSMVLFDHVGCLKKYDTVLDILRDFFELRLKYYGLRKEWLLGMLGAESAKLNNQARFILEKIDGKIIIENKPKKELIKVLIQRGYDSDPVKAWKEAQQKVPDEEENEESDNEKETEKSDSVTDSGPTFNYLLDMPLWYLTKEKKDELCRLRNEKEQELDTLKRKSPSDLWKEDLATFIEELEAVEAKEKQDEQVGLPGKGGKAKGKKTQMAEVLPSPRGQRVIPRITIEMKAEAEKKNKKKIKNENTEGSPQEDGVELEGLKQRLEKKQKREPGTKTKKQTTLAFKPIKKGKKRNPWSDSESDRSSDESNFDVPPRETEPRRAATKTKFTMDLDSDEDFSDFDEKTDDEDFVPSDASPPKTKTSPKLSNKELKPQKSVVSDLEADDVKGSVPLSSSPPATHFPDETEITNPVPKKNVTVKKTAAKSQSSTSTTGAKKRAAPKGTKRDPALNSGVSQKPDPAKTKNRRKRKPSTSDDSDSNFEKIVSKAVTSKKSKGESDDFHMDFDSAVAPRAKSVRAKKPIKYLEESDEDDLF

As usually defined, the GI50 is the concentration that inhibits growth by half. In the case of `Cc1c2c(nc3cnc4ccccc4c13)-c1cc(C(C)(C)C)cc(C(C)(C)C)c1OC2`, the GI50 is more than 10000 nM with NCI-H23 (Homo sapiens, NCI-H23, 72 h); more than 10000 nM in the assay on HCT-15 (Homo sapiens, HCT-15, 72 h); more than 10000 nM in the assay with NUGC-3 (Homo sapiens, NUGC-3, 72 h); more than 10000 nM in the assay with ACHN (Homo sapiens, ACHN, 72 h); more than 10000 nM in the assay with PC-3 (Homo sapiens, PC-3, 72 h); more than 10000 nM with MDA-MB-231 (Homo sapiens, MDA-MB-231, 72 h).
For the compound `Cc1c2c(nc3cnc4ccccc4c13)-c1cc(Cl)cc(Cl)c1OC2`, the GI50 in the assay on NCI-H23 (Homo sapiens, NCI-H23, 72 h) was more than 10000 nM; with HCT-15 (Homo sapiens, HCT-15, 72 h), more than 10000 nM; in the assay with NUGC-3 (Homo sapiens, NUGC-3, 72 h) it was more than 10000 nM; in the assay on ACHN (Homo sapiens, ACHN, 72 h), more than 10000 nM; with PC-3 (Homo sapiens, PC-3, 72 h), more than 10000 nM; in the assay on MDA-MB-231 (Homo sapiens, MDA-MB-231, 72 h) it was more than 10000 nM.
`Clc1ccc2c(c1)-c1nc3cnc4ccccc4c3cc1CO2` [listing 1 of 3 here]: the GI50 in the assay with NCI-H23 (Homo sapiens, NCI-H23, 72 h) came out at 1180 nM; in the assay with HCT-15 (Homo sapiens, HCT-15, 72 h), 1570 nM; in the assay on NUGC-3 (Homo sapiens, NUGC-3, 72 h), 2210 nM; with ACHN, 2560 nM; with PC-3 (Homo sapiens, PC-3, 72 h) it was 1500 nM; in the assay on MDA-MB-231, 2720 nM.
As for `Cc1c2c(nc3cnc4ccccc4c13)-c1cc(Br)ccc1OC2`, the GI50 with NCI-H23 (Homo sapiens, NCI-H23, 72 h) is more than 10000 nM; in the assay with HCT-15 (Homo sapiens, HCT-15, 72 h), more than 10000 nM; with NUGC-3 (Homo sapiens, NUGC-3, 72 h) it was more than 10000 nM; in the assay on ACHN (Homo sapiens, ACHN, 72 h), more than 10000 nM; with PC-3 (Homo sapiens, PC-3, 72 h), more than 10000 nM; in the assay with MDA-MB-231 (Homo sapiens, MDA-MB-231, 72 h), more than 10000 nM.
For the compound `COc1cccc2c1OCc1c-2nc2cnc3ccccc3c2c1C`, the GI50 turned out to be 2390 nM with NCI-H23; 1290 nM in the assay on HCT-15; 1560 nM in the assay on NUGC-3; 2010 nM in the assay on ACHN; 2060 nM in the assay on PC-3; 1670 nM with MDA-MB-231.
For `Cc1ccc(-c2c3c(nc4cnc5ccccc5c24)-c2cc(Cl)ccc2OC3)cc1`, the concentration for 50% growth inhibition (GI50) in the assay on NCI-H23 (Homo sapiens, NCI-H23, 72 h) was more than 10000 nM; in the assay on HCT-15 (Homo sapiens, HCT-15, 72 h), more than 10000 nM; with NUGC-3 (Homo sapiens, NUGC-3, 72 h), more than 10000 nM; in the assay on ACHN (Homo sapiens, ACHN, 72 h), more than 10000 nM; in the assay on PC-3 (Homo sapiens, PC-3, 72 h), more than 10000 nM; in the assay on MDA-MB-231 (Homo sapiens, MDA-MB-231, 72 h), more than 10000 nM.
For orientation: inhibition means the percentage by which the read-out fell short of the control. For the compound `Clc1ccc2c(c1)-c1nc3cnc4ccccc4c3cc1CO2` [listing 2 of 3 here], the inhibition in [1] is 1.7% and 12.3%; in assay [2] it was 0%.
Regarding `Clc1ccc2c(c1)-c1nc3cnc4ccccc4c3cc1CO2` [listing 3 of 3 here], the GI50 worked out at 900 nM with NCI-H23; 1090 nM with HCT-15; 1160 nM in the assay with NUGC-3; 1080 nM in the assay with ACHN; 1670 nM in the assay on PC-3; 1050 nM in the assay on MDA-MB-231.
`Cc1ccc(-c2c3c(nc4cnc5ccccc5c24)-c2ccccc2OC3)cc1` [listing 1 of 2 here]: the GI50 in the assay on NCI-H23 was more than 10000 nM; with HCT-15 (Homo sapiens, HCT-15, 72 h) it was 4230 nM; in the assay on NUGC-3 (Homo sapiens, NUGC-3, 72 h) it was 3850 nM; with ACHN (Homo sapiens, ACHN, 72 h), 2400 nM; in the assay with PC-3, 5020 nM; in the assay on MDA-MB-231 it was 5620 nM.
With `Brc1ccc2c(c1)-c1nc3cnc4ccccc4c3cc1CO2`, the GI50 was more than 10000 nM in the assay on NCI-H23 (Homo sapiens, NCI-H23, 72 h); more than 10000 nM in the assay on HCT-15 (Homo sapiens, HCT-15, 72 h); more than 10000 nM in the assay on NUGC-3 (Homo sapiens, NUGC-3, 72 h); more than 10000 nM in the assay on ACHN (Homo sapiens, ACHN, 72 h); more than 10000 nM in the assay with PC-3 (Homo sapiens, PC-3, 72 h); more than 10000 nM in the assay with MDA-MB-231 (Homo sapiens, MDA-MB-231, 72 h).
For the compound `Cc1ccc(-c2c3c(nc4cnc5ccccc5c24)-c2ccccc2OC3)cc1` [listing 2 of 2 here], the GI50 stood at 2060 nM in the assay with NCI-H23; 2720 nM with HCT-15; 2700 nM with NUGC-3; 2280 nM in the assay on ACHN; 1530 nM in the assay on PC-3; 1790 nM with MDA-MB-231.
On to `Cc1c2c(nc3cnc4ccccc4c13)-c1cc(F)ccc1OC2`, for which the GI50 was more than 10000 nM in the assay on NCI-H23 (Homo sapiens, NCI-H23, 72 h); more than 10000 nM in the assay on HCT-15 (Homo sapiens, HCT-15, 72 h); more than 10000 nM in the assay on NUGC-3 (Homo sapiens, NUGC-3, 72 h); more than 10000 nM in the assay on ACHN (Homo sapiens, ACHN, 72 h); more than 10000 nM in the assay with PC-3 (Homo sapiens, PC-3, 72 h); more than 10000 nM with MDA-MB-231 (Homo sapiens, MDA-MB-231, 72 h).
In the case of `Fc1ccc2c(c1)-c1nc3cnc4ccccc4c3cc1CO2`, the inhibition in assay [3] was 4.2%; in assay [2], 14.5% and 12.2%. Also, the Ratio in assay [4] was 1.32.
